From ChEMBL document CHEMBL1150797 (Antimicrob Agents Chemother, 2007)

Key:
[1] = Apparent clearance in tuberculosis patient at 450 mg, po; type: ADME, organism-based; details: human, in vivo
[2] = Apparent volume of distribution in tuberculosis patient at 450 mg, po; type: ADME, organism-based; details: human, in vivo, read-out: Vc/F
[3] = Apparent volume of distribution in tuberculosis patient at 600 mg, po; type: ADME, organism-based; details: human, in vivo, read-out: Vc/F
[4] = Cmax in human tuberculosis patient at 600 mg, po; details: in vivo
[5] = Apparent clearance in tuberculosis patient at 600 mg, po; type: ADME, organism-based; details: human, in vivo
Homo sapiens [6] = assay: Tmax in tuberculosis patient at 600 mg, po; type: ADME, organism-based; details: in vivo
[7] = Tmax in tuberculosis patient at 450 mg, po; type: ADME, organism-based; details: human, in vivo
Homo sapiens [8] = assay: Tmax in tuberculosis patient assessed as desacetylrifampin level at 450 mg, po; type: ADME, organism-based; details: in vivo
Homo sapiens [9] = assay: Tmax in tuberculosis patient assessed as desacetylrifampin level at 600 mg, po; type: ADME, organism-based; details: in vivo
clinical [10] = details: human, plasma, po, 450 mg
clinical [11] = details: human, plasma, po, 600 mg
[12] = AUC (0 to 24 hrs) in tuberculosis patient at 1500 mg, po coadministered with 600 mg, po rifampin; type: ADME, organism-based; set-up: dose 1500 mg, time < 24 hr, route oral; details: human, plasma
Procedure, shortened: (§1)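 Venous plasma was drawn predose and at 1, 1.5, 2, 2.5, 3, 4, 6 and 12 h. Assay: solid-phase extraction, HPLC-UV at 266 nm, LLOQ 0.1 mg/liter. Cmax and Tmax were observed values; noncompartmental analysis gave t1/2 as 0.693/β and AUC0-24 by linear-log trapezoid with C24 extrapolated.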

[13] = AUC (0 to 24 hrs) in tuberculosis patient at 1500 mg, po coadministered with 450 mg, po rifampin; type: ADME, organism-based; set-up: time < 24 hr, dose 1500 mg, route oral; details: human, plasma; procedure, shortened: as §1
[14] = Cmax in tuberculosis patient at 1500 mg, po coadministered with 600 mg, po rifampin; type: ADME, organism-based; set-up: dose 1500 mg, route oral; details: human, in vivo; procedure, shortened: as §1
[15] = Cmax in tuberculosis patient at 1500 mg, po coadministered with 450 mg, po rifampin; type: ADME, organism-based; set-up: dose 1500 mg, route oral; details: human, in vivo; procedure, shortened: as §1
[16] = Tmax in tuberculosis patient at 1500 mg, po coadministered with 600 mg, po rifampin; type: ADME, organism-based; details: human, in vivo; procedure, shortened: as §1
[17] = Tmax in tuberculosis patient at 1500 mg, po coadministered with 450 mg, po rifampin; type: ADME, organism-based; details: human, in vivo; procedure, shortened: as §1
[18] = Half life in tuberculosis patient at 1500 mg, po coadministered with 600 mg, po rifampin; type: ADME, organism-based; details: human, in vivo; procedure, shortened: as §1
[19] = Half life in tuberculosis patient at 1500 mg, po coadministered with 450 mg, po rifampin; type: ADME, organism-based; details: human, in vivo; procedure, shortened: as §1
[20] = AUC (0 to 24 hrs) in tuberculosis patient at 750 mg, po coadministered with 600 mg, po rifampin; type: ADME, organism-based; set-up: time < 24 hr, dose 750 mg, route oral; details: human, plasma
Procedure, shortened: (§2)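 Plasma was sampled predose and at 1–12 h (nine points). Assay: spiked with internal standard, chloroform extraction, derivatization, HPLC-UV at 215 nm, LLOQ 0.05 mg/liter. Noncompartmental analysis: Cmax and Tmax observed, t1/2 = 0.693/β, AUC0-24 by linear-log trapezoid.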

[21] = AUC (0 to 24 hrs) in tuberculosis patient at 750 mg, po coadministered with 450 mg, po rifampin; type: ADME, organism-based; set-up: dose 750 mg, time < 24 hr, route oral; details: human, plasma; procedure, shortened: as §2
Homo sapiens [22] = assay: Cmax in tuberculosis patient at 750 mg, po coadministered with 600 mg, po rifampin; type: ADME, organism-based; set-up: dose 750 mg, route oral; details: in vivo; procedure, shortened: as §2
Homo sapiens [23] = assay: Cmax in tuberculosis patient at 750 mg, po coadministered with 450 mg, po rifampin; type: ADME, organism-based; set-up: dose 750 mg, route oral; details: in vivo; procedure, shortened: as §2
[24] = Tmax in tuberculosis patient at 750 mg, po coadministered with 600 mg, po rifampin; type: ADME, organism-based; details: human, in vivo; procedure, shortened: as §2
[25] = Tmax in tuberculosis patient at 750 mg, po coadministered with 450 mg, po rifampin; type: ADME, organism-based; details: human, in vivo; procedure, shortened: as §2
[26] = Half life in tuberculosis patient at 750 mg, po coadministered with 600 mg, po rifampin; type: ADME, organism-based; details: human, in vivo; procedure, shortened: as §2
[27] = Half life in tuberculosis patient at 750 mg, po coadministered with 450 mg, po rifampin; type: ADME, organism-based; details: human, in vivo; procedure, shortened: as §2

CO[C@H]1/C=C/O[C@@]2(C)Oc3c(C)c(O)c4c(O)c(c(/C=N/N5CCN(C)CC5)c(O)c4c3C2=O)NC(=O)/C(C)=C\C=C\[C@H](C)[C@H](O)[C@@H](C)[C@@H](O)[C@@H](C)[C@H](OC(C)=O)[C@@H]1C [RIFAMPIN]
CL/F [1]: 153 mL/min | Vd/F [2]: 25.3 L | Vd/F [3]: 23.3 L | Cmax [4]: 15600 ng/mL | CL/F [5]: 125 mL/min | Tmax (Homo sapiens [6]): 1 h | Tmax [7]: 2 h | Tmax (Homo sapiens [8]): 4 h | Tmax (Homo sapiens [9]): 4 h | AUC(0-t) at 24 h (clinical [10]): 48500 ng·h/mL | AUC(0-t) at 24 h (clinical [11]): 79700 ng·h/mL

NC(=O)c1cnccn1 [PYRAZINAMIDE]
AUC(0-t) at 24 h [12]: 514000 ng·h/mL | AUC(0-t) at 24 h [13]: 473000 ng·h/mL | Cmax [14]: 46000 ng/mL | Cmax [15]: 43800 ng/mL | Tmax [16]: 2.5 h | Tmax [17]: 2.75 h | half-life [18]: 6.9 h | half-life [19]: 6.6 h

CC[C@@H](CO)NCCN[C@@H](CC)CO [ETHAMBUTOL]
AUC(0-t) at 24 h [20]: 14700 ng·h/mL | AUC(0-t) at 24 h [21]: 14400 ng·h/mL | Cmax (Homo sapiens [22]): 2.3 h | Cmax (Homo sapiens [23]): 2.4 h | Tmax [24]: 2.5 h | Tmax [25]: 2.5 h | half-life [26]: 4.6 h | half-life [27]: 4.2 h
